Assay results taken from ChEMBL document CHEMBL5058577, “EUbOPEN Chemogenomics Library 2 (Multiplex)” (2022).

System: Fibroblast
Experiment: Multiplex assay against human fibroblast
Format: toxicity, cell-based
Outline: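 Tubulin, mitochondrial-mass and membrane-permeability phenotypes are per cents of healthy-nucleus cells. Cells were gated by CellPathfinder machine learning into Hoechst high-intensity objects or normal cells, normal cells into healthy, pyknosed or fragmented nuclei, and pyknosed cells into mitotic or apoptotic. Before that, live cells stained at seeding with Hoechst33342, BioTracker Green Microtubule Cytoskeleton Dye, MitoTracker Red and Annexin V Alexa Fluor 680 were imaged on a CQ1 microscope at 37°C and 5% CO2 after compound addition.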

[1] = 12 h, 1 µM, compound concentration 1 uM, replicate 1
[2] = 12 h, 1 µM, compound concentration 1 uM, replicate 2
[3] = 12 h, 10 µM, compound concentration 10 uM, replicate 1
[4] = 12 h, 10 µM, compound concentration 10 uM, replicate 2
[5] = 24 h, 1 µM, compound concentration 1 uM, replicate 1
[6] = 24 h, 1 µM, compound concentration 1 uM, replicate 2
[7] = 24 h, 10 µM, compound concentration 10 uM, replicate 1
[8] = 24 h, 10 µM, compound concentration 10 uM, replicate 2
[9] = 48 h, 1 µM, compound concentration 1 uM, replicate 1
[10] = 48 h, 1 µM, compound concentration 1 uM, replicate 2
[11] = 48 h, 10 µM, compound concentration 10 uM, replicate 1
[12] = 48 h, 10 µM, compound concentration 10 uM, replicate 2

## c1cc(OCCCN2CCCCC2)ccc1CN1CCCCC1 [JNJ-5207852]
[1]
  Population Apoptotic (%): 37%
  Population Fragmented Nuclei (%): 15%
  Population Healthy Nuclei (%): 64%
  Population Hoechst High Intensity Objects (%): 1%
  Population Membrane Permeable-Phenotype (%): 0%
  Population Mitochondria Different-Phenotype (%): 2%
  Population Mitotic Cells (%): 62%
  Population Normal (%): 98%
  Population Pyknosed Nuclei (%): 20%
  Population Tubulin-Different-Phenotype (%): 26%
  Total Cell Count: 181
[2]
  Population Apoptotic (%): 26%
  Population Fragmented Nuclei (%): 24%
  Population Healthy Nuclei (%): 51%
  Population Hoechst High Intensity Objects (%): 7%
  Population Membrane Permeable-Phenotype (%): 8%
  Population Mitochondria Different-Phenotype (%): 5%
  Population Mitotic Cells (%): 73%
  Population Normal (%): 92%
  Population Pyknosed Nuclei (%): 23%
  Population Tubulin-Different-Phenotype (%): 49%
  Total Cell Count: 153
[3]
  Population Apoptotic (%): 50%
  Population Fragmented Nuclei (%): 22%
  Population Healthy Nuclei (%): 68%
  Population Hoechst High Intensity Objects (%): 1%
  Population Membrane Permeable-Phenotype (%): 0%
  Population Mitochondria Different-Phenotype (%): 6%
  Population Mitotic Cells (%): 50%
  Population Normal (%): 98%
  Population Pyknosed Nuclei (%): 9%
  Population Tubulin-Different-Phenotype (%): 35%
  Total Cell Count: 193
[4]
  Population Apoptotic (%): 43%
  Population Fragmented Nuclei (%): 36%
  Population Healthy Nuclei (%): 42%
  Population Membrane Permeable-Phenotype (%): 12%
  Population Mitochondria Different-Phenotype (%): 10%
  Population Mitotic Cells (%): 56%
  Population Pyknosed Nuclei (%): 20%
  Population Tubulin-Different-Phenotype (%): 60%
  Total Cell Count: 114
[5]
  Population Apoptotic (%): 38%
  Population Fragmented Nuclei (%): 18%
  Population Healthy Nuclei (%): 66%
  Population Hoechst High Intensity Objects (%): 2%
  Population Membrane Permeable-Phenotype (%): 0%
  Population Mitochondria Different-Phenotype (%): 2%
  Population Mitotic Cells (%): 61%
  Population Normal (%): 97%
  Population Pyknosed Nuclei (%): 15%
  Population Tubulin-Different-Phenotype (%): 23%
  Total Cell Count: 176
[6]
  Population Apoptotic (%): 33%
  Population Fragmented Nuclei (%): 28%
  Population Healthy Nuclei (%): 51%
  Population Hoechst High Intensity Objects (%): 5%
  Population Membrane Permeable-Phenotype (%): 5%
  Population Mitochondria Different-Phenotype (%): 6%
  Population Mitotic Cells (%): 66%
  Population Normal (%): 95%
  Population Pyknosed Nuclei (%): 19%
  Population Tubulin-Different-Phenotype (%): 55%
  Total Cell Count: 160
[7]
  Population Apoptotic (%): 60%
  Population Fragmented Nuclei (%): 24%
  Population Healthy Nuclei (%): 65%
  Population Hoechst High Intensity Objects (%): 1%
  Population Membrane Permeable-Phenotype (%): 0%
  Population Mitochondria Different-Phenotype (%): 6%
  Population Mitotic Cells (%): 40%
  Population Normal (%): 99%
  Population Pyknosed Nuclei (%): 10%
  Population Tubulin-Different-Phenotype (%): 34%
  Total Cell Count: 201
[8]
  Population Apoptotic (%): 41%
  Population Fragmented Nuclei (%): 45%
  Population Healthy Nuclei (%): 38%
  Population Hoechst High Intensity Objects (%): 5%
  Population Membrane Permeable-Phenotype (%): 4%
  Population Mitochondria Different-Phenotype (%): 13%
  Population Mitotic Cells (%): 58%
  Population Normal (%): 94%
  Population Pyknosed Nuclei (%): 15%
  Population Tubulin-Different-Phenotype (%): 67%
  Total Cell Count: 118
[9]
  Population Apoptotic (%): 70%
  Population Fragmented Nuclei (%): 18%
  Population Healthy Nuclei (%): 63%
  Population Hoechst High Intensity Objects (%): 2%
  Population Membrane Permeable-Phenotype (%): 0%
  Population Mitochondria Different-Phenotype (%): 2%
  Population Mitotic Cells (%): 29%
  Population Normal (%): 97%
  Population Pyknosed Nuclei (%): 17%
  Population Tubulin-Different-Phenotype (%): 23%
  Total Cell Count: 184
[10]
  Population Apoptotic (%): 44%
  Population Fragmented Nuclei (%): 32%
  Population Healthy Nuclei (%): 48%
  Population Hoechst High Intensity Objects (%): 4%
  Population Membrane Permeable-Phenotype (%): 5%
  Population Mitotic Cells (%): 55%
  Population Normal (%): 95%
  Population Pyknosed Nuclei (%): 18%
  Population Tubulin-Different-Phenotype (%): 50%
  Total Cell Count: 160
[11]
  Population Apoptotic (%): 55%
  Population Fragmented Nuclei (%): 19%
  Population Healthy Nuclei (%): 70%
  Population Hoechst High Intensity Objects (%): 2%
  Population Membrane Permeable-Phenotype (%): 0%
  Population Mitochondria Different-Phenotype (%): 2%
  Population Mitotic Cells (%): 44%
  Population Normal (%): 97%
  Population Pyknosed Nuclei (%): 9%
  Population Tubulin-Different-Phenotype (%): 34%
  Total Cell Count: 189
[12]
  Population Apoptotic (%): 30%
  Population Fragmented Nuclei (%): 48%
  Population Healthy Nuclei (%): 41%
  Population Hoechst High Intensity Objects (%): 3%
  Population Membrane Permeable-Phenotype (%): 5%
  Population Mitochondria Different-Phenotype (%): 11%
  Population Mitotic Cells (%): 69%
  Population Normal (%): 96%
  Population Pyknosed Nuclei (%): 10%
  Population Tubulin-Different-Phenotype (%): 66%
  Total Cell Count: 132
